Experimental data taken from ChEMBL document CHEMBL2157880, “Synthesis, antimycobacterial and antibacterial activity of ciprofloxacin derivatives containing a N-substituted benzyl moiety” (2012).
Converted amounts (≈) assume the structure as drawn.

Assays:
Type in all cases: functional
Streptococcus pneumoniae [1] = assay: Antibacterial activity against Streptococcus pneumoniae 10-6 after 18 to 24 hrs by NCCLS method
Method in brief: (§1)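 Standard NCCLS (M100-S11) MIC testing against Gram-positive and Gram-negative strains. Plates were incubated at 35 °C for 18–24 h. The MIC was read as the lowest concentration giving complete inhibition of visible bacterial growth.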

Klebsiella pneumoniae [2] = assay: Antibacterial activity against extended spectrum beta-lactamases producing Klebsiella pneumoniae 10-3 after 18 to 24 hrs by NCCLS method; method in brief: as §1
Escherichia coli [3] = assay: Antibacterial activity against extended spectrum beta-lactamases producing Escherichia coli 10-4 after 18 to 24 hrs by NCCLS method; method in brief: as §1
Pseudomonas aeruginosa [4] = assay: Antibacterial activity against Pseudomonas aeruginosa 10-18 after 18 to 24 hrs by NCCLS method; method in brief: as §1
Staphylococcus aureus [5] = assay: Antibacterial activity against Staphylococcus aureus ATCC 2592 after 18 to 24 hrs by NCCLS method; method in brief: as §1
[6] = tested on: Staphylococcus epidermidis; assay: Antibacterial activity against methicillin-sensitive Staphylococcus epidermidis 10-11 after 18 to 24 hrs by NCCLS method; method in brief: as §1
Klebsiella pneumoniae [7] = assay: Antibacterial activity against Klebsiella pneumoniae 10-2 after 18 to 24 hrs by NCCLS method; method in brief: as §1
[8] = tested on: Staphylococcus epidermidis; assay: Antibacterial activity against methicillin-sensitive Staphylococcus epidermidis 10-15 after 18 to 24 hrs by NCCLS method
Method in brief: (§2)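 Incubated at 35 °C for 18–24 h under NCCLS (M100-S11) standards. MIC was read as the lowest concentration giving complete inhibition of visible bacterial growth.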

Enterococcus faecalis [9] = assay: Antibacterial activity against Enterococcus faecalis 10-7 after 18 to 24 hrs by NCCLS method; method in brief: as §1
Escherichia coli [10] = assay: Antibacterial activity against extended spectrum beta-lactamases producing Escherichia coli 10-3 after 18 to 24 hrs by NCCLS method; method in brief: as §1
Escherichia coli [11] = assay: Antibacterial activity against Escherichia coli 10-1 after 18 to 24 hrs by NCCLS method; method in brief: as §1
Enterococcus faecium [12] = assay: Antibacterial activity against Enterococcus faecium 10-9 after 18 to 24 hrs by NCCLS method; method in brief: as §1
Staphylococcus aureus [13] = assay: Antibacterial activity against methicillin-resistant Staphylococcus aureus 10-11 after 18 to 24 hrs by NCCLS method; method in brief: as §2
Staphylococcus aureus [14] = assay: Antibacterial activity against methicillin-sensitive Staphylococcus aureus 10-13 after 18 to 24 hrs by NCCLS method; method in brief: as §1
Enterococcus faecalis [15] = assay: Antibacterial activity against Enterococcus faecalis 10-5 after 18 to 24 hrs by NCCLS method; method in brief: as §1
Enterococcus faecium [16] = assay: Antibacterial activity against Enterococcus faecium 10-6 after 18 to 24 hrs by NCCLS method; method in brief: as §1
Pseudomonas aeruginosa [17] = assay: Antibacterial activity against Pseudomonas aeruginosa 10-9 after 18 to 24 hrs by NCCLS method; method in brief: as §1
Pseudomonas aeruginosa [18] = assay: Antibacterial activity against Pseudomonas aeruginosa 10-5 after 18 to 24 hrs by NCCLS method; method in brief: as §1
Escherichia coli [19] = assay: Antibacterial activity against Escherichia coli 10-2 after 18 to 24 hrs by NCCLS method; method in brief: as §1
Pseudomonas aeruginosa [20] = assay: Antibacterial activity against Pseudomonas aeruginosa 10-15 after 18 to 24 hrs by NCCLS method; method in brief: as §1
Pseudomonas aeruginosa [21] = assay: Antibacterial activity against Pseudomonas aeruginosa 10-20 after 18 to 24 hrs by NCCLS method; method in brief: as §1
[22] = tested on: Mycobacterium tuberculosis; assay: Antimycobacterial activity against Mycobacterium tuberculosis H37Rv ATCC 27294 by microplate alamar blue assay
Method in brief: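 Microplate Alamar Blue fluorescence assay on strain H37Rv ATCC 27294. MIC was the lowest concentration cutting fluorescence by ≥90% against the mean of replicate bacterium-only controls.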

Staphylococcus aureus [23] = assay: Antibacterial activity against methicillin-sensitive Staphylococcus aureus 10-14 after 18 to 24 hrs by NCCLS method; method in brief: as §1
Escherichia coli [24] = assay: Antibacterial activity against Escherichia coli 10-3 after 18 to 24 hrs by NCCLS method; method in brief: as §1
Enterococcus faecalis [25] = assay: Antibacterial activity against Enterococcus faecalis 10-6 after 18 to 24 hrs by NCCLS method; method in brief: as §1
[26] = tested on: Staphylococcus epidermidis; assay: Antibacterial activity against methicillin-resistant Staphylococcus epidermidis 10-10 after 18 to 24 hrs by NCCLS method; method in brief: as §2
Klebsiella pneumoniae [27] = assay: Antibacterial activity against Klebsiella pneumoniae 10-4 after 18 to 24 hrs by NCCLS method; method in brief: as §1
Escherichia coli [28] = assay: Antibacterial activity against extended spectrum beta-lactamases producing Escherichia coli 10-2 after 18 to 24 hrs by NCCLS method; method in brief: as §1
Staphylococcus aureus [29] = assay: Antibacterial activity against methicillin-resistant Staphylococcus aureus 10-13 after 18 to 24 hrs by NCCLS method; method in brief: as §2
Escherichia coli [30] = assay: Antibacterial activity against Escherichia coli ATCC 25922 after 18 to 24 hrs by NCCLS method; method in brief: as §1
[31] = tested on: Staphylococcus epidermidis; assay: Antibacterial activity against methicillin-resistant Staphylococcus epidermidis 10-13 after 18 to 24 hrs by NCCLS method; method in brief: as §2
Klebsiella pneumoniae [32] = assay: Antibacterial activity against extended spectrum beta-lactamases producing Klebsiella pneumoniae 10-2 after 18 to 24 hrs by NCCLS method; method in brief: as §1
Pseudomonas aeruginosa [33] = assay: Antibacterial activity against Pseudomonas aeruginosa 10-12 after 18 to 24 hrs by NCCLS method; method in brief: as §1
Staphylococcus aureus [34] = assay: Antibacterial activity against methicillin-resistant Staphylococcus aureus 10-15 after 18 to 24 hrs by NCCLS method; method in brief: as §2
Streptococcus pneumoniae [35] = assay: Antibacterial activity against Streptococcus pneumoniae 10-1 after 18 to 24 hrs by NCCLS method; method in brief: as §1
Staphylococcus aureus [36] = assay: Antibacterial activity against methicillin-sensitive Staphylococcus aureus 10-11 after 18 to 24 hrs by NCCLS method; method in brief: as §1
Klebsiella pneumoniae [37] = assay: Antibacterial activity against Klebsiella pneumoniae 10-3 after 18 to 24 hrs by NCCLS method; method in brief: as §1
Klebsiella pneumoniae [38] = assay: Antibacterial activity against extended spectrum beta-lactamases producing Klebsiella pneumoniae 10-1 after 18 to 24 hrs by NCCLS method; method in brief: as §1

## COc1ccc(CN2CCN(c3cc4c(cc3F)c(=O)c(C(=O)O)cn4C3CC3)CC2)c(OC)c1OC
Streptococcus pneumoniae [1]
  MIC: 64 µg/mL (≈ 125 µM)
Klebsiella pneumoniae [2]
  MIC: > 128 µg/mL
Escherichia coli [3]
  MIC: 64 µg/mL (≈ 125 µM)
Pseudomonas aeruginosa [4]
  MIC: 64 µg/mL (≈ 125 µM)
Staphylococcus aureus [5]
  MIC: 0.5 µg/mL (≈ 0.977 µM)
[6]
  MIC: 0.25 µg/mL (≈ 0.489 µM)
Klebsiella pneumoniae [7]
  MIC: > 128 µg/mL
[8]
  MIC: 16 µg/mL (≈ 31.3 µM)
Enterococcus faecalis [9]
  MIC: 64 µg/mL (≈ 125 µM)
Escherichia coli [10]
  MIC: > 128 µg/mL
Escherichia coli [11]
  MIC: > 128 µg/mL
Enterococcus faecium [12]
  MIC: 32 µg/mL (≈ 62.6 µM)
Staphylococcus aureus [13]
  MIC: 16 µg/mL (≈ 31.3 µM)
Staphylococcus aureus [14]
  MIC: 0.25 µg/mL (≈ 0.489 µM)
Enterococcus faecalis [15]
  MIC: 16 µg/mL (≈ 31.3 µM)
Enterococcus faecium [16]
  MIC: 8 µg/mL (≈ 15.6 µM)
Pseudomonas aeruginosa [17]
  MIC: 32 µg/mL (≈ 62.6 µM)
Pseudomonas aeruginosa [18]
  MIC: 32 µg/mL (≈ 62.6 µM)
Escherichia coli [19]
  MIC: 16 µg/mL (≈ 31.3 µM)
Pseudomonas aeruginosa [20]
  MIC: 32 µg/mL (≈ 62.6 µM)
Pseudomonas aeruginosa [21]
  MIC: 32 µg/mL (≈ 62.6 µM)
[22]
  MIC: 16 µg/mL (≈ 31.3 µM)
Staphylococcus aureus [23]
  MIC: 0.125 µg/mL (≈ 0.244 µM)
Escherichia coli [24]
  MIC: 64 µg/mL (≈ 125 µM)
Enterococcus faecalis [25]
  MIC: > 128 µg/mL
[26]
  MIC: 64 µg/mL (≈ 125 µM)
Klebsiella pneumoniae [27]
  MIC: > 128 µg/mL
Escherichia coli [28]
  MIC: > 128 µg/mL
Staphylococcus aureus [29]
  MIC: 64 µg/mL (≈ 125 µM)
Escherichia coli [30]
  MIC: 0.5 µg/mL (≈ 0.977 µM)
[31]
  MIC: 64 µg/mL (≈ 125 µM)
Klebsiella pneumoniae [32]
  MIC: > 128 µg/mL
Pseudomonas aeruginosa [33]
  MIC: 64 µg/mL (≈ 125 µM)
Staphylococcus aureus [34]
  MIC: 16 µg/mL (≈ 31.3 µM)
Streptococcus pneumoniae [35]
  MIC: 8 µg/mL (≈ 15.6 µM)
Staphylococcus aureus [36]
  MIC: 0.125 µg/mL (≈ 0.244 µM)
Klebsiella pneumoniae [37]
  MIC: 16 µg/mL (≈ 31.3 µM)
Klebsiella pneumoniae [38]
  MIC: > 128 µg/mL

## COc1cc(CN2CCN(c3cc4c(cc3F)c(=O)c(C(=O)O)cn4C3CC3)CC2)ccc1OCc1ccccc1
Streptococcus pneumoniae [1]
  MIC: 32 µg/mL (≈ 57.4 µM)
Klebsiella pneumoniae [2]
  MIC: > 128 µg/mL
Escherichia coli [3]
  MIC: > 128 µg/mL
Pseudomonas aeruginosa [4]
  MIC: 32 µg/mL (≈ 57.4 µM)
Staphylococcus aureus [5]
  MIC: 2 µg/mL (≈ 3.59 µM)
[6]
  MIC: 1 µg/mL (≈ 1.79 µM)
Klebsiella pneumoniae [7]
  MIC: > 128 µg/mL
[8]
  MIC: 32 µg/mL (≈ 57.4 µM)
Enterococcus faecalis [9]
  MIC: 32 µg/mL (≈ 57.4 µM)
Escherichia coli [10]
  MIC: > 128 µg/mL
Escherichia coli [11]
  MIC: > 128 µg/mL
Enterococcus faecium [12]
  MIC: 32 µg/mL (≈ 57.4 µM)
Staphylococcus aureus [13]
  MIC: > 128 µg/mL
Staphylococcus aureus [14]
  MIC: 2 µg/mL (≈ 3.59 µM)
Enterococcus faecalis [15]
  MIC: 32 µg/mL (≈ 57.4 µM)
Enterococcus faecium [16]
  MIC: 16 µg/mL (≈ 28.7 µM)
Pseudomonas aeruginosa [17]
  MIC: 64 µg/mL (≈ 115 µM)
Pseudomonas aeruginosa [18]
  MIC: 32 µg/mL (≈ 57.4 µM)
Escherichia coli [19]
  MIC: 32 µg/mL (≈ 57.4 µM)
Pseudomonas aeruginosa [20]
  MIC: 64 µg/mL (≈ 115 µM)
Pseudomonas aeruginosa [21]
  MIC: 32 µg/mL (≈ 57.4 µM)
[22]
  MIC: 16 µg/mL (≈ 28.7 µM)
Staphylococcus aureus [23]
  MIC: 1 µg/mL (≈ 1.79 µM)
Escherichia coli [24]
  MIC: > 128 µg/mL
Enterococcus faecalis [25]
  MIC: 64 µg/mL (≈ 115 µM)
[26]
  MIC: 128 µg/mL (≈ 230 µM)
Klebsiella pneumoniae [27]
  MIC: > 128 µg/mL
Escherichia coli [28]
  MIC: > 128 µg/mL
Staphylococcus aureus [29]
  MIC: > 128 µg/mL
Escherichia coli [30]
  MIC: 0.5 µg/mL (≈ 0.897 µM)
[31]
  MIC: 64 µg/mL (≈ 115 µM)
Klebsiella pneumoniae [32]
  MIC: > 128 µg/mL
Pseudomonas aeruginosa [33]
  MIC: 32 µg/mL (≈ 57.4 µM)
Staphylococcus aureus [34]
  MIC: > 128 µg/mL
Streptococcus pneumoniae [35]
  MIC: 16 µg/mL (≈ 28.7 µM)
Staphylococcus aureus [36]
  MIC: 0.5 µg/mL (≈ 0.897 µM)
Klebsiella pneumoniae [37]
  MIC: 32 µg/mL (≈ 57.4 µM)
Klebsiella pneumoniae [38]
  MIC: > 128 µg/mL

## O=C(O)c1cn(C2CC2)c2cc(N3CCNCC3)c(F)cc2c1=O [CIPROFLOXACIN]
Streptococcus pneumoniae [1]
  MIC: 32 µg/mL (≈ 96.6 µM)
Klebsiella pneumoniae [2]
  MIC: 32 µg/mL (≈ 96.6 µM)
Pseudomonas aeruginosa [4]
  MIC: 1 µg/mL (≈ 3.02 µM)
Staphylococcus aureus [5]
  MIC: 0.25 µg/mL (≈ 0.754 µM)
[6]
  MIC: 0.5 µg/mL (≈ 1.51 µM)
Klebsiella pneumoniae [7]
  MIC: 32 µg/mL (≈ 96.6 µM)
[8]
  MIC: 8 µg/mL (≈ 24.1 µM)
Enterococcus faecalis [9]
  MIC: 16 µg/mL (≈ 48.3 µM)
Enterococcus faecium [12]
  MIC: 16 µg/mL (≈ 48.3 µM)
Staphylococcus aureus [13]
  MIC: 32 µg/mL (≈ 96.6 µM)
Staphylococcus aureus [14]
  MIC: 0.5 µg/mL (≈ 1.51 µM)
Enterococcus faecalis [15]
  MIC: 8 µg/mL (≈ 24.1 µM)
Enterococcus faecium [16]
  MIC: 1 µg/mL (≈ 3.02 µM)
[22]
  MIC: 0.5 µg/mL (≈ 1.51 µM)
Staphylococcus aureus [23]
  MIC: 0.5 µg/mL (≈ 1.51 µM)
Enterococcus faecalis [25]
  MIC: 64 µg/mL (≈ 193 µM)
[26]
  MIC: 8 µg/mL (≈ 24.1 µM)
Klebsiella pneumoniae [27]
  MIC: 32 µg/mL (≈ 96.6 µM)
Staphylococcus aureus [29]
  MIC: 128 µg/mL (≈ 386 µM)
[31]
  MIC: 16 µg/mL (≈ 48.3 µM)
Klebsiella pneumoniae [32]
  MIC: 32 µg/mL (≈ 96.6 µM)
Streptococcus pneumoniae [35]
  MIC: 2 µg/mL (≈ 6.04 µM)
Staphylococcus aureus [36]
  MIC: 0.5 µg/mL (≈ 1.51 µM)
Klebsiella pneumoniae [37]
  MIC: 0.25 µg/mL (≈ 0.754 µM)
Klebsiella pneumoniae [38]
  MIC: 32 µg/mL (≈ 96.6 µM)
